Measurements as given in ChEMBL document CHEMBL4680084, “New β-Lactam Derivatives Modulate Cell Adhesion and Signaling Mediated by RGD-Binding and Leukocyte Integrins” (J Med Chem, 2016).
Calls of active or inactive are those of the source. The calls are words filed in the database; no cut-off is given here.

Experiments:
SK-MEL-24 = assay: Toxicity in human SK-MEL-24 cells assessed as induction of cell necrosis and/or apoptosis incubated for 3 hrs by annexin V-PE and 7-AAD staining based by flow cytometry; conditions: sk-mel-24, 3 h
Summary of the method: (§1)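 After 3 h incubation, cells resuspended in complete medium and stained with annexin V-PE/7-AAD reagent for 20 min at room temperature in the dark. Flow cytometry sorted cells into viable, early apoptotic and late apoptotic/necrotic populations.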

MCF7 = assay: Toxicity in human MCF7 cells assessed as induction of cell necrosis and/or apoptosis incubated for 3 hrs by annexin V-PE and 7-AAD staining based by flow cytometry; conditions: mcf7, 3 h; summary of the method: as §1
HT-29 = assay: Toxicity in human HT-29 cells assessed as induction of cell necrosis and/or apoptosis incubated for 3 hrs by annexin V-PE and 7-AAD staining based by flow cytometry; conditions: ht-29, 3 h; summary of the method: as §1
K562 = assay: Toxicity in human K562 cells assessed as induction of cell necrosis and/or apoptosis incubated for 3 hrs by annexin V-PE and 7-AAD staining based by flow cytometry; conditions: k562, 3 h; summary of the method: as §1
HEL = assay: Toxicity in human HEL cells assessed as induction of cell necrosis and/or apoptosis incubated for 3 hrs by annexin V-PE and 7-AAD staining based by flow cytometry; summary of the method: as §1
Integrin alpha-V/beta-3 [1] = molecular target: T1, Integrin alpha-V/beta-3 (Homo sapiens, UniProt P05106+P06756); assay: Antagonist activity at alphaVbeta3 in human SK-MEL-24 cells assessed as reduction in cell adhesion to fibronectin pre-incubated for 30 mins before fibronectin and further incubated for 1 hr by nitrophenyl-N-acetyl-beta-D-glucosaminide substrate based chromogenic assay
Summary of the method: (§2)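 Compound or methanol vehicle pre-incubated with cells for 30 min at room temperature. Cells then plated on wells coated overnight at 4 °C with fibronectin 10 µg/mL (SK-MEL-24, K562, HT-29) or fibrinogen 10 µg/mL (MCF7, HEL). Seeding was 50,000 cells/well, or 100000 for HEL. Adhesion ran 1 h at room temperature. Wells washed with 1% BSA/PBS. Quadruplicate, at least three repeats.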

Integrin alpha-V/beta-5 [2] = molecular target: T2, Integrin alpha-V/beta-5 (Homo sapiens, UniProt P06756+P18084); assay: Agonist activity at alphaVbeta5 in human MCF7 cells assessed as increase in cell adhesion to fibrinogen pre-incubated for 30 mins before fibrinogen and further incubated for 1 hr by nitrophenyl-N-acetyl-beta-D-glucosaminide substrate based chromogenic assay
Summary of the method: as §2, with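 “BSA/PBS. Adherent cells read by hexosaminidase substrate, absorbance 405 nm.” for “BSA/PBS.”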

Integrin alpha-V/beta-5 [3] = molecular target: T2, Integrin alpha-V/beta-5; assay: Antagonist activity at alphaVbeta5 in human MCF7 cells assessed as reduction in cell adhesion to fibrinogen pre-incubated for 30 mins before fibrinogen and further incubated for 1 hr by nitrophenyl-N-acetyl-beta-D-glucosaminide substrate based chromogenic assay; summary of the method: as §2
Integrin alpha-V/beta-6 [4] = molecular target: T3, Integrin alpha-V/beta-6 (Homo sapiens, UniProt P06756+P18564); assay: Agonist activity at alphaVbeta6 in human HT-29 cells assessed as increase in cell adhesion to fibronectin pre-incubated for 30 mins before fibronectin and further incubated for 1 hr by nitrophenyl-N-acetyl-beta-D-glucosaminide substrate based chromogenic assay
Summary of the method: as §2, with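 “BSA/PBS. Adherent cells read by hexosaminidase substrate, absorbance 405 nm.” for “BSA/PBS.”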

Integrin alpha-V/beta-6 [5] = molecular target: T3, Integrin alpha-V/beta-6; assay: Antagonist activity at alphaVbeta6 in human HT-29 cells assessed as reduction in cell adhesion to fibronectin pre-incubated for 30 mins before fibronectin and further incubated for 1 hr by nitrophenyl-N-acetyl-beta-D-glucosaminide substrate based chromogenic assay; summary of the method: as §2
Integrin alpha-5/beta-1 [6] = molecular target: T4, Integrin alpha-5/beta-1 (Homo sapiens, UniProt P05556+P08648); assay: Agonist activity at alpha5beta1 in human K562 cells assessed as increase in cell adhesion to fibronectin pre-incubated for 30 mins before fibronectin and further incubated for 1 hr by nitrophenyl-N-acetyl-beta-D-glucosaminide substrate based chromogenic assay
Summary of the method: as §2, with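 “BSA/PBS. Adherent cells read by hexosaminidase substrate, absorbance 405 nm.” for “BSA/PBS.”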

[7] = molecular target: T5, Integrin alpha-IIb/beta-3 (Homo sapiens, UniProt P05106+P08514); assay: Agonist activity at alpha2bbeta3 in human HEL cells assessed as increase in cell adhesion to fibrinogen pre-incubated for 30 mins before fibrinogen and further incubated for 1 hr by nitrophenyl-N-acetyl-beta-D-glucosaminide substrate based chromogenic assay; summary of the method: as §2
Integrin alpha-4/beta-1 = Integrin alpha-4/beta-1 (Homo sapiens, UniProt P05556+P13612); assay: Antagonist activity at alpha4beta1 in human Jurkat E6.1 cells assessed as reduction in cell adhesion to VCAM1 pre-incubated for 30 mins before VCAM1 and further incubated for 30 mins by […]; type: cell-based
[8] = molecular target: Integrin alpha-L/beta-2 (LFA-1) (Homo sapiens, UniProt P05107+P20701); assay: Antagonist activity at alphaLbeta2 in human Jurkat E6.1 cells assessed as reduction in cell adhesion to ICAM1 pre-incubated for 30 mins before ICAM1 and further incubated for 30 mins by […]; type: cell-based
Summary of the method: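 Jurkat E6.1 cells labelled with CellTracker green CMFDA (12.5 µM, 30 min, 37 °C), washed, then pre-incubated 30 min at 37 °C with compound or methanol. Plated at 500,000/well on VCAM-1 (α4β1) or ICAM-1 (αLβ2) coated wells (5 µg/mL) for 30 min at 37 °C. Cells lysed in 0.5% Triton X-100; fluorescence read Ex485/Em535. Quadruplicate, at least three repeats.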

Integrin alpha-V/beta-3 [9] = molecular target: T1, Integrin alpha-V/beta-3; assay: Inhibition of fibronectin binding to human recombinant alphaVbeta3 expressed in HEK293 cells incubated for 1 hr by […] competitive solid-phase binding assay; type: cell-based
Integrin alpha-V/beta-5 [10] = molecular target: T2, Integrin alpha-V/beta-5; assay: Inhibition of fibrinogen binding to alphaVbeta5 isolated form human mCf7 cells incubated for 1 hr by […] competitive solid-phase binding assay
Integrin alpha-5/beta-1 [11] = molecular target: T4, Integrin alpha-5/beta-1; assay: Agonist activity at alpha5beta1 in human K562 cells assessed as increase in cell adhesion to fibronectin pre-incubated for 30 mins and further incubated for 1 hr by nitrophenyl-N-acetyl-beta-D-glucosaminide substrate based chromogenic assay; conditions: filed as agonist, time 90.0 min
Summary of the method: as §2, with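 “BSA/PBS. Adherent cells read by hexosaminidase substrate, absorbance 405 nm.” for “BSA/PBS.”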

Integrin alpha-5/beta-1 [12] = molecular target: T4, Integrin alpha-5/beta-1; assay: Agonist activity at alpha5beta1 in human K562 cells assessed as increase in cell adhesion to fibronectin at 10 ug/ml pre-incubated for 30 mins and further incubated for 1 hr in presence of integrin antagonist c(-RGDfV) by nitrophenyl-N-acetyl-beta-D-glucosaminide substrate based chromogenic assay; conditions: dose 10.0 µg/ml, time 90.0 min
Summary of the method: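 Agonist-coated wells (10 µg/mL in methanol). Cells pre-treated 10 min before plating with neutralizing anti-α5, anti-αv or anti-α4 antibody (10 µg/mL), or pre-incubated with c(-RGDfV) (1 µM). K562 plated at 50,000/well and Jurkat E6.1 at 500,000/well. Adhesion quantified as in the standard assay.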

[13] = molecular target: T5, Integrin alpha-IIb/beta-3; assay: Agonist activity at alpha2bbeta3 in human K562 cells assessed as increase in cell adhesion to fibrinogen pre-incubated for 30 mins and further incubated for 1 hr in presence of alpha2bbeta3 antagonist Tirofiban by nitrophenyl-N-acetyl-beta-D-glucosaminide substrate based chromogenic assay; conditions: time 90.0 min
Integrin alpha-5/beta-1 [14] = molecular target: T4, Integrin alpha-5/beta-1; assay: Agonist activity at alpha5beta1 in human K562 cells assessed as assessed as increase in ERK1/2 phosphorylation at 1 to 100 nM by Western blot analysis; type: cell-based; conditions: filed as agonist, dose 1-100 nM

Compound | Activity (SK-MEL-24) | Activity (MCF7) | Activity (HT-29) | Activity (K562) | Activity (HEL) | IC50 (Integrin alpha-V/beta-3 [1]) [µM] | EC50 (Integrin alpha-V/beta-5 [2]) [µM] | IC50 (Integrin alpha-V/beta-5 [3]) [µM] | EC50 (Integrin alpha-V/beta-6 [4]) [µM] | IC50 (Integrin alpha-V/beta-6 [5]) [µM] | EC50 (Integrin alpha-5/beta-1 [6]) [µM] | EC50 [7] [µM] | IC50 (Integrin alpha-4/beta-1) [µM] | IC50 [8] [µM] | IC50 (Integrin alpha-V/beta-3 [9]) [µM] | IC50 (Integrin alpha-V/beta-5 [10]) [µM] | Activity (Integrin alpha-5/beta-1 [11]) | Activity ([13]; filed as agonist) | Activity (Integrin alpha-5/beta-1 [14]) | Activity (Integrin alpha-5/beta-1 [12]; filed as agonist) | further results
Nc1ccc(CNC(=O)N2C(=O)CC2CC(=O)O)cc1.O=C(O)C(F)(F)F (stereo not given) | Non-Toxic | Non-Toxic | Non-Toxic | Non-Toxic | Non-Toxic | 0.0717 | > 5 | > 5 | > 5 | > 5 | 0.0445 | > 5 | 0.574 | 0.00039 | 0.0099 | > 1 | Dose-dependent effect | Active | Active |  | Activity (Integrin alpha-5/beta-1 [12]): inactive
NCc1ccc(NC(=O)N2C(=O)CC2CC(=O)NCCC(=O)O)cc1.O=C(O)C(F)(F)F (stereo not given) | Non-Toxic | Non-Toxic | Non-Toxic | Non-Toxic | Non-Toxic | > 5 | > 5 | > 5 | > 5 | > 5 | 0.0067 | 1.56 | > 5 | > 5 | > 1 | > 1 | Dose-dependent effect |  | Dose-dependent effect | Active | Activity [13]: inactive
Cc1ccccc1NC(=O)N1C(=O)CC1CC(=O)NCC(=O)O (stereo not given) | Non-Toxic | Non-Toxic | Non-Toxic | Non-Toxic | Non-Toxic | > 5 | > 5 | > 5 | > 5 | > 5 | 0.0099 | > 5 | > 5 | > 5 | > 1 | > 1 | Dose-dependent effect | Active | Dose-dependent effect | Active | 
